Experimental data from different studies.
Values after ≈ are worked out from the molar mass of the structure shown.

CNC(=S)NN=Cc1ccc(C)cc1  IC50 (Leishmania tropica; parasite growth, MTT; 72 h, promastigote): 1050 µM
Cc1ccc(COc2ccc(C3Oc4ccccc4C=C3[N+](=O)[O-])cc2)cc1 (stereo not drawn)  IC50 (Leishmania tropica; parasite growth; THP-1; 72 h, intracellular, amastigote): 150 µg/mL
Cc1ccc(N=Nc2c(N)nn3c(-c4ccco4)cc(-c4ccc(OCc5ccccc5)cc4)nc23)cc1  MFC (Saccharomyces cerevisiae; microbial killing, broth dilution; ATCC9763): 62.5 µg/mL (≈ 125 µM)
O=[N+]([O-])C1=Cc2ccccc2OC1c1cccc(OCc2ccc(Cl)cc2)c1 (stereo not drawn)  IC50 (Leishmania tropica; parasite growth; THP-1; 72 h, intracellular, amastigote): 149 µg/mL
S=C(NN=Cc1ccc(Br)cc1)Nc1cccnc1  IC50 (Leishmania tropica; parasite growth; J774.A1; 72 h, intracellular, amastigote): 475 µM
CC(=O)N1CCN(c2ccc(OCC3COC(Cn4ccnc4)(c4ccc(Cl)cc4Cl)O3)cc2)CC1 (stereo not drawn)  MFC (Saccharomyces cerevisiae; microbial killing, broth dilution; ATCC9763): 15.6 µg/mL (≈ 29.4 µM)
CCOC(=O)C1=C(CN2CCN(Cc3ccc(B(O)O)cc3)CC2)NC(c2nccs2)=NC1c1ccc(F)cc1Br (stereo not drawn)  EC50 (Hepatitis B virus; viral replication, inhibitor, qPCR; HepDES19; 72 h): 0.97 µM
COc1ccc(N=Nc2c(N)nn3c(-c4ccco4)cc(-c4ccc(OCc5ccccc5)cc4)nc23)cc1  MFC (Saccharomyces cerevisiae; microbial killing, broth dilution; ATCC9763): 125 µg/mL (≈ 242 µM)
CCOC(=O)C1=C(CN2CCC[C@H]2C(=O)Nc2ccc(B(O)O)cc2)NC(c2nccs2)=N[C@@H]1c1ccc(F)cc1Br  EC50 (Hepatitis B virus; viral replication, inhibitor, qPCR; HepDES19; 72 h): 33.3 µM
Fc1ccc(C=NNC(=S)Nc2cccnc2)cc1  IC50 (Leishmania tropica; parasite growth; J774.A1; 72 h, intracellular, amastigote): 201 µM
Cc1ccc(N=Nc2c(N)nn3c(-c4ccc(Cl)cc4Cl)cc(-c4ccc(OCc5ccccc5)cc4)nc23)cc1  MFC (Saccharomyces cerevisiae; microbial killing, broth dilution; ATCC9763): 125 µg/mL (≈ 216 µM)
OC(Cn1cncn1)(Cn1cncn1)c1ccc(F)cc1F  MIC (Saccharomyces cerevisiae; microbial growth, broth dilution; BY4741; 48 h): 4 µg/mL (≈ 13.1 µM)
CNC(=S)NN=Cc1ccc(F)cc1  IC50 (Leishmania tropica; parasite growth; J774.A1; 72 h, intracellular, amastigote): 762 µM
C[C@@H]1[C@H](O)[C@@H](C)/C=C/C=C/C=C/C=C/C=C/C=C/C=C/[C@H](O[C@@H]2O[C@H](C)[C@@H](O)[C@H](N)[C@@H]2O)C[C@@H]2O[C@](O)(C[C@@H](O)C[C@@H](O)[C@H](O)CC[C@@H](O)C[C@@H](O)CC(=O)O[C@H]1C)C[C@H](O)[C@H]2C(=O)O  MIC (Saccharomyces cerevisiae; microbial growth, broth dilution; BY4741; 48 h): 0.25 µg/mL (≈ 0.271 µM)
CNC(=S)NN=Cc1ccc([N+](=O)[O-])cc1  IC50 (Leishmania tropica; parasite growth, MTT; 72 h, promastigote): 240 µM
CCOC(=O)C1=C(CN2CCC(C(=O)Nc3ccc(B(O)O)cc3)C2)NC(c2nccs2)=NC1c1ccc(F)cc1Br (stereo not drawn)  EC50 (Hepatitis B virus; viral replication, inhibitor, qPCR; HepDES19; 72 h): 0.5 µM
COc1ccc(C=NNC(=S)Nc2cccnc2)cc1OC  IC50 (Leishmania tropica; parasite growth, MTT; 72 h, promastigote): > 1000 µM
O=[N+]([O-])C1=Cc2ccccc2OC1c1ccc(F)cc1 (stereo not drawn)  IC50 (Leishmania tropica; parasite growth; THP-1; 72 h, intracellular, amastigote): 147 µg/mL
C[C@@H]1[C@H](O)[C@@H](C)/C=C/C=C/C=C/C=C/C=C/C=C/C=C/[C@H](O[C@@H]2O[C@H](C)[C@@H](O)[C@H](N)[C@@H]2O)C[C@@H]2O[C@](O)(C[C@@H](O)C[C@@H](O)[C@H](O)CC[C@@H](O)C[C@@H](O)CC(=O)O[C@H]1C)C[C@H](O)[C@H]2C(=O)O  IC50 (Leishmania tropica; parasite growth; J774.A1; 72 h, intracellular, amastigote): 27.9 µM
COc1ccc(N=Nc2c(N)nn3c(-c4ccc(C)cc4)cc(-c4ccc(OCc5ccccc5)cc4)nc23)cc1  MIC (Saccharomyces cerevisiae; microbial growth, broth dilution; ATCC9763): 31.3 µg/mL (≈ 57.9 µM)
CCOC(=O)C1=C(CN2CCC(C(=O)Nc3cccc(B4OC(C)(C)C(C)(C)O4)c3)C2)NC(c2nccs2)=NC1c1ccc(F)cc1Br (stereo not drawn)  EC50 (Hepatitis B virus; viral replication, inhibitor, qPCR; HepDES19; 72 h): 0.87 µM
COc1ccc(N=Nc2c(N)nn3c(-c4ccc(Cl)cc4Cl)cc(-c4ccc(OCc5ccccc5)cc4)nc23)cc1  MFC (Saccharomyces cerevisiae; microbial killing, broth dilution; ATCC9763): 500 µg/mL (≈ 840 µM)
CNC(=S)NN=Cc1ccc(OC)c(OC)c1  IC50 (Leishmania tropica; parasite growth, MTT; 72 h, promastigote): 258 µM
O=[N+]([O-])C1=Cc2ccccc2OC1c1cccc(OCc2ccc([N+](=O)[O-])cc2)c1 (stereo not drawn)  IC50 (Leishmania tropica; parasite growth; THP-1; 72 h, intracellular, amastigote): 144 µg/mL
CCOC(=O)C1=C(CN2CCCC2C(=O)Nc2cccc(B(O)O)c2)NC(c2nccs2)=NC1c1ccc(F)cc1Br (stereo not drawn)  EC50 (Hepatitis B virus; viral replication, inhibitor, qPCR; HepDES19; 72 h): 0.47 µM
O=[N+]([O-])C1=Cc2ccccc2OC1c1ccc(OCc2ccc(Cl)cc2)cc1 (stereo not drawn)  IC50 (Leishmania tropica; parasite growth; THP-1; 72 h, intracellular, amastigote): 142 µg/mL
CCOC(=O)C1=C(CN2CCN(Cc3ccccc3B(O)O)CC2)NC(c2nccs2)=NC1c1ccc(F)cc1Br (stereo not drawn)  EC50 (Hepatitis B virus; viral replication, inhibitor, qPCR; HepDES19; 72 h): 1.47 µM
O=[N+]([O-])C1=Cc2ccccc2OC1c1ccccc1Cl (stereo not drawn)  IC50 (Leishmania tropica; parasite growth; THP-1; 72 h, intracellular, amastigote): 164 µg/mL
Cc1ccc(-c2cc(-c3ccc(OCc4ccccc4)cc3)nc3c(N=Nc4ccc(F)cc4)c(N)nn23)cc1  MIC (Saccharomyces cerevisiae; microbial growth, broth dilution; ATCC9763): 62.5 µg/mL (≈ 118 µM)
COc1ccc(C2Oc3ccccc3C=C2[N+](=O)[O-])cc1 (stereo not drawn)  IC50 (Leishmania tropica; parasite growth; THP-1; 72 h, intracellular, amastigote): 150 µg/mL
CCOC(=O)C1=C(CN2CCN(Cc3cccc(B4OC(C)(C)C(C)(C)O4)c3)CC2)NC(c2nccs2)=NC1c1ccc(F)cc1Br (stereo not drawn)  EC50 (Hepatitis B virus; viral replication, inhibitor, qPCR; HepDES19; 72 h): 1.3 µM
Cc1ccc(N=Nc2c(N)nn3c(-c4ccc(C)cc4)cc(-c4ccc(OCc5ccccc5)cc4)nc23)cc1  MIC (Saccharomyces cerevisiae; microbial growth, broth dilution; ATCC9763): 62.5 µg/mL (≈ 119 µM)
O=[N+]([O-])C1=Cc2ccccc2OC1c1cccc(Br)c1 (stereo not drawn)  IC50 (Leishmania tropica; parasite growth; THP-1; 72 h, intracellular, amastigote): 171 µg/mL
